Results on one compound are retold here after ChEMBL document CHEMBL3877293, “Synthesis and Antineoplastic Evaluation of Novel Unsymmetrical 1,3,4-Oxadiazoles” (J Med Chem, 2016).

Calls of active or inactive are those of the source. The calls are words filed in the database; no cut-off is given here.

The subject of one data set is MCF7. Description: Antiproliferative activity against human MCF7 cells at 2 uM after 72 hrs by XTT assay. In kind it is functional, cell-based. Background: Formazan colour is commonly taken as a measure of viable cells.
The test system of data set [1] is HeLa. As to the kind of experiment: Antiproliferative activity against human HeLa cells at 2 uM after 72 hrs by XTT assay. The format is functional, cell-based.
Data set [2] in a line: Antiproliferative activity against human NCI-H1299 cells after 72 hrs by XTT assay. The format is functional, cell-based. The settings on record: NCI-H1299, 72 h. An outline of the steps:
(§1)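 Cells plated at 1500–2000 per well by doubling time, treated after 24 h with a concentration series in six triplicate wells, and incubated 72 h without a medium change. XTT reagent was then added for 4 h at 37 °C and absorbance read at 490 nm. IC50 is the concentration halving absorbance versus untreated cells. Experiments run in triplicate.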

Data set [3] is described as follows: Antiproliferative activity against human SK-N-AS cells after 72 hrs by XTT assay. The format is functional, cell-based. The method in brief:
as §1

Data set [4] is described as follows: Antiproliferative activity against human MCF7 cells at 0.5 uM after 72 hrs in presence of 5 uM BCRP inhibitor harmine by XTT assay relative to control. The format is functional. The method in brief:
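Mcf7 cells treated after 24 h for 72 h at 37 °C, 5% CO2 with test compound at 0.5 μM alone or combined with harmine (1, 3, 5 μM) or reversan (5, 15, 25 μM). XTT was added for 4 h at 37 °C, absorbance read at 490 nm, and viability compared with control.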

Data set [5] can be described thus: Cell cycle arrest in human NCI-H1299 cells assessed as G2/M phase accumulation at 1 uM after 48 hrs by propidium iodide staining based flow cytometry (reference value: 11.8%). In kind it is functional. On the technique in general: In flow cytometry, cells or beads pass a laser one at a time.
The nature of data set [6]: Cell cycle arrest in human RD cells assessed as G1 phase accumulation at 1 uM after 24 hrs by propidium iodide staining based flow cytometry (reference value: 56.7 +/- 1.48%). The format is functional.
A short description of data set [7]: Cell cycle arrest in human T98G cells assessed as subG1 phase accumulation at 1 uM after 24 hrs by propidium iodide staining based flow cytometry relative to DMSO control. The format is functional.
A short description of data set [8]: Cell cycle arrest in human T98G cells assessed as G2/M phase accumulation at 1 uM after 24 hrs by propidium iodide staining based flow cytometry (reference value: 8.8 +/- 0.93%). In kind it is functional.
The nature of data set [9]: Cell cycle arrest in human Kelly cells assessed as S phase accumulation at 1 uM after 24 hrs by propidium iodide staining based flow cytometry (reference value: 16.1 +/- 1.28%). In kind it is functional.
Data set [10] in a line: Cell cycle arrest in human LAN1 cells assessed as S phase accumulation at 1 uM after 24 hrs by propidium iodide staining based flow cytometry (reference value: 23.5 +/- 1.32%). In kind it is functional.
Data set [11] is described as follows: Cell cycle arrest in human MCF7 cells assessed as S phase accumulation at 1 uM treated for 24 hrs followed by compound washout measured after 24 hrs by propidium iodide staining based flow cytometry (reference value: 12.2%). In kind it is functional.
Data set [12] is described as follows: Cell cycle arrest in human NB-1 cells assessed as G2/M phase accumulation at 1 uM after 72 hrs by propidium iodide staining based flow cytometry (reference value: 15.8%). The settings on record: nb1, 72 h.
Data set [13] can be described thus: Cell cycle arrest in human NB1 hTERT cells assessed as S phase accumulation at 1 uM after 72 hrs by propidium iodide staining based flow cytometry (reference value: 3.6%). In kind it is functional.
The nature of data set [14]: Disruption of beta-tubulin network in human MCF7 cells assessed as uneven distribution around nuclei at 1 uM after 24 hrs by DAPI staining based immunofluorescence microscopic analysis. The format is cell-based. An outline of the steps:
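Cells seeded on glass coverslips (1 x 10^5/well), treated 24 h, fixed in 4% paraformaldehyde 15 min, permeabilized with 0.5% Triton X-100, blocked in 5% BSA/PBS, stained overnight at 4 °C with anti-β-tubulin (1:200) then fluorescent secondary antibody; nuclei counterstained with DAPI; microtubule organization and nuclear morphology examined by fluorescence microscopy.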

The subject of data set [15] is A549. Description: Increase in p53 expression in human A549 cells at 1 uM after 24 hrs by immunoblot method relative to control. In kind it is functional. An outline of the steps:
(§2)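 After 24 h treatment at 1 μM, cells lysed in Tris pH 8/NaCl/glycerol/NP-40/EDTA buffer with protease inhibitors. Equal lysate amounts run on 10% SDS gels, blotted to nitrocellulose, probed for p53 with GAPDH as loading control, detected by enhanced chemiluminescence. Bands quantified by densitometry against GAPDH and compared with untreated cells; three independent experiments.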
In general terms: Immunoblotting shows a protein as a band on a membrane.

Data set [16] in a line: Effect on p53 expression in human NB-1 cells at 1 uM after 24 hrs by immunoblot method. The settings on record: nb1, 24 h. In kind it is cell-based. An outline of the steps:
as §2

Data set [17] concerns HeLa. Description: Induction of apoptosis in human HeLa cells assessed as live cells at 5 uM after 48 hrs by Annexin-V FITC/propidium iodide staining based flow cytometry (reference value: 91.1%). In kind it is functional.
In data set [18] the test system is A549. As to the kind of experiment: Induction of apoptosis in human A549 cells assessed as late apoptotic cells at 5 uM after 72 hrs by Annexin-V FITC/propidium iodide staining based flow cytometry (reference value: 5.2%). In kind it is functional.
Data set [19] in a line: Induction of apoptosis in human NB1 hTERT cells assessed as live cells at 5 uM after 72 hrs by Annexin-V FITC/propidium iodide staining based flow cytometry (reference value: 93.2%). In kind it is functional.
Data set [20] is described as follows: Induction of apoptosis in human NB1 hTERT cells assessed as necrotic cells at 5 uM after 72 hrs by Annexin-V FITC/propidium iodide staining based flow cytometry (reference value: 1.6%). The format is functional.
Data set [21] is described as follows: Antiproliferative activity against human NB-1 cells after 72 hrs by XTT assay. In kind it is cell-based. The settings on record: NB1, 72 h. An outline of the steps: as §1
Data set [22] in a line: Cell cycle arrest in human NCI-H1299 cells assessed as sub G1 phase accumulation at 1 uM after 48 hrs by propidium iodide staining based flow cytometry relative to control. The format is functional.
Data set [23] deals with HeLa. Description: Disruption of beta-tubulin network in human HeLa cells assessed as induction of abnormal cell division at 1 uM after 24 hrs by DAPI staining based immunofluorescence microscopic analysis.

`Cc1[nH]c2c(c1-c1nnc(-c3ccccc3)o1)Cc1ccccc1-2`: the result (in the data set with MCF7; in the data set on HeLa [1]; in data set [14]; with HeLa [23]) was Active. Also, the half-inhibitory concentration (IC50) in [2] turned out to be 120 nM; in data set [3], 190 nM; in data set [21] it was 1300 nM. Further, the Activity in data set [4] was 40%; in [5], 42.9%; in [6] it was 36.9%; in data set [7], 16.8%; in [8], 65.9%; in data set [9] it was 9.7%. Further, the Activity in data set [10] is 5.6%; in data set [11] it was 11.6%; in [12], 18.1%; in data set [13], 8.3%; in data set [16] it was “Non-Toxic”; in the data set with HeLa [17] it was 6%. The Activity in the data set on A549 [18] was found to be 41.7%; in data set [19] it was 81%; in [20], 2.1%; in data set [22], 13.4%. For the same compound, the “fold change (FC)” value with A549 [15] is 2 - 3.

The term IC50 denotes the point on the concentration scale where inhibition reaches its midpoint.
